Results as given in ChEMBL document CHEMBL4393661, “PRODRUGS FOR NITROREDUCTASE BASED CANCER THERAPY- 2: Novel amide/Ntr combinations targeting PC3 cancer cells” (Eur J Med Chem, 2019).

Key:
Format in all cases: ADME
Putative nitroreductase [1] = target: T1, Putative nitroreductase (Staphylococcus saprophyticus subsp. saprophyticus (strain ATCC 15305 / DSM20229 / NCIMB 8711 / NCTC 7292 / S-41), UniProt Q4A0P1); assay: Prodrug conversion assessed Staphylococcus saprophyticus nitroreductase expressed in Escherichia coli-mediated PP (4-(hydroxyamino)phenyl)(piperidin-1-yl)methanone metabolite formation by measuring retention time in presence of FDH cofactor regeneration system at 100 uM by HPLC analysis
T1 sequence (Q4A0P1 whole entry): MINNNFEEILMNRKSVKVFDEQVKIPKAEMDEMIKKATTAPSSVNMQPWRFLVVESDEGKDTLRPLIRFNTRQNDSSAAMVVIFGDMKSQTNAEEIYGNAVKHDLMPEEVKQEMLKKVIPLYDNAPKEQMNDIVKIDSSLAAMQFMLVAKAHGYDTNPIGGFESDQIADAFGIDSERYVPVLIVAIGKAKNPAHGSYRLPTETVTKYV
Outline: (§1)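 This was a coupled regeneration reaction: 100 µM substrate in Tris/Cl pH 7.5 with 5–15% DMSO, plus 100 µM NADH, 10 µM NAD+, 0.1 mg/mL BSA, 200 µM sodium formate, 30 µg/mL Ssap-NtrB and 30 µg/mL Candida methylica FDH, at 25 °C. Aliquots were taken over time, quenched 1:1 with cold acetonitrile and analysed by C18 HPLC using program II (20→80→20% ACN). Peak areas were read at 254 and 340 nm.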

Putative nitroreductase [2] = target: T1, Putative nitroreductase; assay: Prodrug conversion assessed Staphylococcus saprophyticus nitroreductase expressed in Escherichia coli-mediated (4-aminophenyl)(piperidin-1-yl)methanone metabolite formation by measuring retention time in presence of FDH cofactor regeneration system at 100 uM by HPLC analysis; outline: as §1
Putative nitroreductase [3] = target: T1, Putative nitroreductase; assay: Prodrug conversion assessed Staphylococcus saprophyticus nitroreductase expressed in Escherichia coli-mediated PP (4-(hydroxyamino)phenyl)(piperidin-1-yl)methanone metabolite formation by measuring retention time of metabolite at 100 uM incubated for 15 mins by HPLC analysis; conditions: 0.25 h
Outline: (§2)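 Recombinant Ssap-NtrB, Ni-column purified, was used at 2.5 µg/mL. Substrate at 100 µM was reacted with 200 µM NADH in 25 mM Tris/Cl pH 7.5 with 10% DMSO at 25 °C for 15 min. The reaction was stopped 1:1 with cold acetonitrile and run on C18 RP-HPLC at 1 mL/min with a 20–80% ACN gradient. Peaks were detected at 254 and 340 nm.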

[4] = target: T2, Oxygen-insensitive NAD(P)H nitroreductase (Escherichia coli K-12, UniProt P38489); assay: Substrate activity at Escherichia coli nitroreductase nfsB assessed as ratio of Kcat/Km up to 80 mM using NADH as cofactor relative to CB1954/NfsB
T2 sequence (P38489 whole entry): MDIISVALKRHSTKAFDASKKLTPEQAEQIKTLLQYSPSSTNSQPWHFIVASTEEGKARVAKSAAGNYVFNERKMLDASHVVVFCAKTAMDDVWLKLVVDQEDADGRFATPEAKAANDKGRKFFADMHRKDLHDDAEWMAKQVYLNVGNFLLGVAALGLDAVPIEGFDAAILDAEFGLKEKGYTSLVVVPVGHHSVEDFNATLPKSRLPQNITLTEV

[5] = target: T3, Escherichia coli nitroreductase nfsB (oxygen-insensitive NAD(P)H nitroreductase) (Escherichia coli K-12, UniProt P38489); assay: Substrate activity at Escherichia coli nitroreductase nfsB assessed as Km using NADH as cofactor in Tris-Cl buffer at pH 7.5 by spectrophotometric method
T3 sequence (P38489 whole entry): T2 sequence (P38489 whole entry)

[6] = target: T2, Oxygen-insensitive NAD(P)H nitroreductase; assay: Substrate activity at Escherichia coli nitroreductase nfsB assessed as ratio of Kcat/Km using NADH as cofactor in Tris-Cl buffer at pH 7.5 by spectrophotometric method
Putative nitroreductase [7] = target: T1, Putative nitroreductase; assay: Substrate activity at Staphylococcus saprophyticus nitroreductase assessed as Kcat using NADPH as cofactor in presence of Tris-Cl buffer at pH 7.5 by spectrophotometric method
Outline: (§3)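 Michaelis–Menten parameters for recombinant Ssap-NtrB were measured spectrophotometrically at 25 °C in 25 mM Tris-Cl buffer pH 7.5 containing 5% DMSO as cosolvent.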

Putative nitroreductase [8] = target: T1, Putative nitroreductase; assay: Substrate activity at Staphylococcus saprophyticus nitroreductase assessed as ratio of Kcat/Km using NADPH as cofactor in presence of Tris-Cl buffer at pH 7.5 by spectrophotometric method; outline: as §3
[9] = target: T4, Staphylococcus saprophyticus nitroreductase (Staphylococcus saprophyticus subsp. saprophyticus (strain ATCC 15305 / DSM20229 / NCIMB 8711 / NCTC 7292 / S-41), UniProt Q4A0P1); assay: Substrate activity at Staphylococcus saprophyticus nitroreductase assessed as Km using NADPH as cofactor in presence of Tris-Cl buffer at pH 7.5 by spectrophotometric method; outline: as §3
T4 sequence (Q4A0P1 whole entry): T1 sequence (Q4A0P1 whole entry)

Putative nitroreductase [10] = target: T1, Putative nitroreductase; assay: Prodrug conversion assessed Staphylococcus saprophyticus nitroreductase expressed in Escherichia coli-mediated (4-(hydroxyamino)phenyl)(morpholino)methanone metabolite formation by measuring retention time of metabolite at 100 uM incubated for 15 mins by HPLC analysis; conditions: 0.25 h; outline: as §2

O=C(c1ccc(NO)cc1)N1CCCCC1
Retention_time (Putative nitroreductase [1]): 14 min
Retention_time (Putative nitroreductase [2]): 22.3 min
Retention_time (Putative nitroreductase [3]): 15.99 min

NC(=O)c1cc(N(CCCl)CCCl)c([N+](=O)[O-])cc1[N+](=O)[O-]
fold change (FC) [4]: 1.89
Km [5]: 2500 µM
Kcat/Km [6]: 10560 M⁻¹ s⁻¹
Kcat (Putative nitroreductase [7]): 0.8 s⁻¹
Kcat/Km (Putative nitroreductase [8]): 9350 M⁻¹ s⁻¹
Km [9]: 82.4 µM

O=C(c1ccc(NO)cc1)N1CCOCC1
Retention_time (Putative nitroreductase [10]): 11.71 min
